From ChEMBL document CHEMBL5678818, “Discovery of potent SOS1 inhibitors that block RAS activation via disruption of the RAS-SOS1 interaction” (Proc Natl Acad Sci U S A, 2019)

Tests used:
[1] = molecular target: Tyrosine-protein kinase BTK (Homo sapiens) (UniProt Q06187); assay: Inhibition of BTK (unknown origin) assessed as residual activity at 1000 nM by KINOMEscan analysis relative to control
[2] = molecular target: Cyclin-dependent kinase 5 (Homo sapiens) (UniProt Q00535); assay: Inhibition of CDK5 (unknown origin) assessed as residual activity at 1000 nM by KINOMEscan analysis relative to control
[3] = molecular target: T1, Serine/threonine-protein kinase DCLK2 (Homo sapiens) (UniProt Q8N568); assay: Inhibition of DCAMKL2 (unknown origin) assessed as residual activity at 1000 nM by KINOMEscan analysis relative to control
T1 sequence (whole entry): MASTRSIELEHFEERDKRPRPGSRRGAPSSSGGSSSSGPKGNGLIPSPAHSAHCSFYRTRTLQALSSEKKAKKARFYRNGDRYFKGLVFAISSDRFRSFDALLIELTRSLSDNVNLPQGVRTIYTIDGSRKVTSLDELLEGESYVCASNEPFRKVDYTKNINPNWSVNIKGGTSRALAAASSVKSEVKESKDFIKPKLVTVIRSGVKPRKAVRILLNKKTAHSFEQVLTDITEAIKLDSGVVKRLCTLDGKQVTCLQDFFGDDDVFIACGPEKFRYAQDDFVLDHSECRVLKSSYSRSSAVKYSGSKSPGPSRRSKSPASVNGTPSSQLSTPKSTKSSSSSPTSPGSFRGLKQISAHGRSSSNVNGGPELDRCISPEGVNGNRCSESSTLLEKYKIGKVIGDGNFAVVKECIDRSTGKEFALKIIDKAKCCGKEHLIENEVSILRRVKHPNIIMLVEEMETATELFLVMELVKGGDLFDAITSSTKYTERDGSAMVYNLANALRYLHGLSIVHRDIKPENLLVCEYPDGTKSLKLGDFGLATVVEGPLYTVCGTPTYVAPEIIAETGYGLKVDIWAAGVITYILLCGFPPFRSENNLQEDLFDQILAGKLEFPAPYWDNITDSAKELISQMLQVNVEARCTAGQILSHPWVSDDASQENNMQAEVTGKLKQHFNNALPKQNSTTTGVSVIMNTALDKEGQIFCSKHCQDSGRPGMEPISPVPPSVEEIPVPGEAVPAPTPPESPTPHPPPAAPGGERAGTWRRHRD

[4] = molecular target: T2, Hormonally up-regulated neu tumor-associated kinase (Homo sapiens) (UniProt P57058); assay: Inhibition of HUNK (unknown origin) assessed as residual activity at 1000 nM by KINOMEscan analysis relative to control
T2 sequence (whole entry): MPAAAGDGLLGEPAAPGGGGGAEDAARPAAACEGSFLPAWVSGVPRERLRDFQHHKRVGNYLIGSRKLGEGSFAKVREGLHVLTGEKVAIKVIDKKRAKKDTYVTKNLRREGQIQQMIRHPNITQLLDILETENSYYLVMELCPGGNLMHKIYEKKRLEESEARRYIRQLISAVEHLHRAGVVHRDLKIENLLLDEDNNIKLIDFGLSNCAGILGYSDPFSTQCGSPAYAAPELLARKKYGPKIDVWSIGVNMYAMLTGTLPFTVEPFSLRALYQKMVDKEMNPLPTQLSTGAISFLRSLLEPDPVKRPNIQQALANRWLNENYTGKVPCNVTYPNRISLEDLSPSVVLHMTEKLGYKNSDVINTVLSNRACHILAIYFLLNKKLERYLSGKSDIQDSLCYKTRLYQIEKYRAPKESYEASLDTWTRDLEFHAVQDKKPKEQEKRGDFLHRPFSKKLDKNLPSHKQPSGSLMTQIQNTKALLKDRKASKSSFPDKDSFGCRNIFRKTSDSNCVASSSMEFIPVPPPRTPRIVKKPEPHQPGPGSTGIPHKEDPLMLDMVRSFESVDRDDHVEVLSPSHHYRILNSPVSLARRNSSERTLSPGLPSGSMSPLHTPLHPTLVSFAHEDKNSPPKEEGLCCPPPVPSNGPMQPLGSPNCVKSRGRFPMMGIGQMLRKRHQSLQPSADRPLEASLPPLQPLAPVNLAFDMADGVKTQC

[5] = molecular target: Serine/threonine-protein kinase 10 (Homo sapiens) (UniProt O94804); assay: Inhibition of LOK (unknown origin) assessed as residual activity at 1000 nM by KINOMEscan analysis relative to control
[6] = molecular target: T3, Mitogen-activated protein kinase 13 (Homo sapiens) (UniProt O15264); assay: Inhibition of p38-delta (unknown origin) assessed as residual activity at 1000 nM by KINOMEscan analysis relative to control
T3 sequence (whole entry): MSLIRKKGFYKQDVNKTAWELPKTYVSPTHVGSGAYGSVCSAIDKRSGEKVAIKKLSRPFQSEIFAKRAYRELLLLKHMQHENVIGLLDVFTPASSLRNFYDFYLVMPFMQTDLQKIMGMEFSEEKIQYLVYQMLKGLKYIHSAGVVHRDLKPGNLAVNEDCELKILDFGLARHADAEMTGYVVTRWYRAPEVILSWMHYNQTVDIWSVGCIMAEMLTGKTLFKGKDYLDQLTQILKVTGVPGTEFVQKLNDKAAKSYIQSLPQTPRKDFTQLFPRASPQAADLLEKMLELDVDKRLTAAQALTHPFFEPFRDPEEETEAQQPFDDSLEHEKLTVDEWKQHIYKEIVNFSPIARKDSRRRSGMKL

[7] = molecular target: Protein kinase C theta type (Homo sapiens) (UniProt Q04759); assay: Inhibition of PRKCQ (unknown origin) assessed as residual activity at 1000 nM by KINOMEscan analysis relative to control
[8] = system: Proto-oncogene tyrosine-protein kinase receptor Ret (Homo sapiens), P07949 [V804L]; assay: Inhibition of RET V804L mutant (unknown origin) assessed as residual activity at 1000 nM by KINOMEscan analysis relative to control
[9] = molecular target: Ribosomal protein S6 kinase alpha-1 (Homo sapiens) (UniProt Q15418); assay: Inhibition of C-terminal RSK1 kinetic domain 2 (unknown origin) assessed as residual activity at 1000 nM by KINOMEscan analysis relative to control
[10] = molecular target: Serine/threonine-protein kinase 16 (Homo sapiens) (UniProt O75716); assay: Inhibition of STK16 (unknown origin) assessed as residual activity at 1000 nM by KINOMEscan analysis relative to control
[11] = system: NCI-H358; assay: Antiproliferative activity against human NCI-H358 cells assessed as inhibition of cell viability incubated for 72 hrs by Cell Titer Glo assay; type: functional, cell-based; details: NCI-H358, 72 h
How it was run: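 NCI-H358 cells (KRAS G12C mutant) were sourced from ATCC.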

Tyrosine-protein kinase BTK (Homo sapiens), sequence (Q06187 whole entry): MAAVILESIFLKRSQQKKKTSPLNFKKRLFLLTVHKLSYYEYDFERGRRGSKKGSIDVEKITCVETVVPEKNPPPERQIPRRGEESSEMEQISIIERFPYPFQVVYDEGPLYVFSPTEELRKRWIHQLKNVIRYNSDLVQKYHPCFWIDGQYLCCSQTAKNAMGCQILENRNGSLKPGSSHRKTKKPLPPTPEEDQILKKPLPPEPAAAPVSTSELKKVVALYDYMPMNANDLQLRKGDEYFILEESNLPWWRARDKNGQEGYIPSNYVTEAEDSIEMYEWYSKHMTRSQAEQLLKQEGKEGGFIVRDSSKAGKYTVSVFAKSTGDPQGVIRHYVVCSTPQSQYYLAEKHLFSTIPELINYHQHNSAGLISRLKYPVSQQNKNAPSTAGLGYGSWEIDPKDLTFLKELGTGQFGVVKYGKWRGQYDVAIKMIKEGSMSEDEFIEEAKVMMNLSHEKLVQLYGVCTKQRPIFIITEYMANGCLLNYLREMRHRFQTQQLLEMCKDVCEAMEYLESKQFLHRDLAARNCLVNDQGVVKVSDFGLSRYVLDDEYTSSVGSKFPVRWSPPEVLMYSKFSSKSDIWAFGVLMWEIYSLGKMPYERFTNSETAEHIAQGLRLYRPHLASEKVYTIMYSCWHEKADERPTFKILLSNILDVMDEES
Protein kinase C theta type (Homo sapiens), sequence (Q04759 whole entry, looked up): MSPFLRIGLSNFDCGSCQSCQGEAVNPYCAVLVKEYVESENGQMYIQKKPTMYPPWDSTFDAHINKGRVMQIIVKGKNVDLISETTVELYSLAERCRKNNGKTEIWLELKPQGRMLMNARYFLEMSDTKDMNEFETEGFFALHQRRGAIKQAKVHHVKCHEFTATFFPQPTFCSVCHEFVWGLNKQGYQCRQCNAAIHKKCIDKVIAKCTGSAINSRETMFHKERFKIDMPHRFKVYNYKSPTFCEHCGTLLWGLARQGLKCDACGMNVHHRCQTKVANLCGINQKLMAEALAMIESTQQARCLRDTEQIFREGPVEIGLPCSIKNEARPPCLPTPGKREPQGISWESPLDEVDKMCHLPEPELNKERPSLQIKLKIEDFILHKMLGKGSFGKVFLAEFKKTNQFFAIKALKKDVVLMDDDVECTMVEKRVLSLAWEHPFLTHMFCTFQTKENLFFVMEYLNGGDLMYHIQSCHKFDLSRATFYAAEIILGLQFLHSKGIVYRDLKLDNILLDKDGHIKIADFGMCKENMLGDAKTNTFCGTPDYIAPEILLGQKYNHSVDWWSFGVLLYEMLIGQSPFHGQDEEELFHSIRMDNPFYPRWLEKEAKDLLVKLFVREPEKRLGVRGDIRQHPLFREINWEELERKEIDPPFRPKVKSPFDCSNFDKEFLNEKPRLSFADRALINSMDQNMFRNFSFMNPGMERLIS
Cyclin-dependent kinase 5 (Homo sapiens), sequence (Q00535 whole entry, looked up): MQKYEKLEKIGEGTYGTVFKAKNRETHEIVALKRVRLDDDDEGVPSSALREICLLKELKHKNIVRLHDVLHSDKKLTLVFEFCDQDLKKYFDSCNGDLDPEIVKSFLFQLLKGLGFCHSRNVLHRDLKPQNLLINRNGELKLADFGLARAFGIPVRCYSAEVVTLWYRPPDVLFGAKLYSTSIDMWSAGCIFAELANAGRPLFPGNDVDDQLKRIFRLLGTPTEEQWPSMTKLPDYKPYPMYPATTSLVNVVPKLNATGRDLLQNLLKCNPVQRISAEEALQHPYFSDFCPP
Proto-oncogene tyrosine-protein kinase receptor Ret (Homo sapiens), P07949 [V804L], sequence (P07949 whole entry V804L, the tested form may be a part): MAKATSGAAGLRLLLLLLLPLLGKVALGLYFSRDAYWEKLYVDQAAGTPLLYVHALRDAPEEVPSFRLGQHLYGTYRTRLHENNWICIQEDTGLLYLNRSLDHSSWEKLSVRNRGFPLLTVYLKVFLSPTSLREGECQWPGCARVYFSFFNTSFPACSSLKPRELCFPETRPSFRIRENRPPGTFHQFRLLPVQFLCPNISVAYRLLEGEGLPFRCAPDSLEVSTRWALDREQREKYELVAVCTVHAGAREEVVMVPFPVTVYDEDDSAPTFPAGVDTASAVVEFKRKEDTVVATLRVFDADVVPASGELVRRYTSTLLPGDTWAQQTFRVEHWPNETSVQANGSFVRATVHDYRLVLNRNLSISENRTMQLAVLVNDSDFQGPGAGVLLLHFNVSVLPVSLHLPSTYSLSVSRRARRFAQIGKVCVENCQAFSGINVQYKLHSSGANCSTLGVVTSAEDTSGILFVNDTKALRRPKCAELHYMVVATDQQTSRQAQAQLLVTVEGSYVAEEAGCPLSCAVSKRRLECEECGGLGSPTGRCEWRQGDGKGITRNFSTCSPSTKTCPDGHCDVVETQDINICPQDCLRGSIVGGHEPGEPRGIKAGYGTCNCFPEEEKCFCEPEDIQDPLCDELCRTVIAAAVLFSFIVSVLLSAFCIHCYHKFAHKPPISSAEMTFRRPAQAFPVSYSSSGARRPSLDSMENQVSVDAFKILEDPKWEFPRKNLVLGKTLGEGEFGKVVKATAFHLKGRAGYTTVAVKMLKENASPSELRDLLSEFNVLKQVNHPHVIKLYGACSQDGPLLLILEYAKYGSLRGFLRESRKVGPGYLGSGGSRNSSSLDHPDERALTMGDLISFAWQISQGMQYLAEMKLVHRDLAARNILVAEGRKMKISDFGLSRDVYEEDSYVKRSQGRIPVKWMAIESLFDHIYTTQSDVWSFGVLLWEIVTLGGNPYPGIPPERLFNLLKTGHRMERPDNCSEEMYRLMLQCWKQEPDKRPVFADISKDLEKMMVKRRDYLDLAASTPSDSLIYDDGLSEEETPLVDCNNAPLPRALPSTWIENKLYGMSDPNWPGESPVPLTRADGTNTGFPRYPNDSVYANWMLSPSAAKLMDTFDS
Ribosomal protein S6 kinase alpha-1 (Homo sapiens), sequence (Q15418 whole entry, the tested form may be a part): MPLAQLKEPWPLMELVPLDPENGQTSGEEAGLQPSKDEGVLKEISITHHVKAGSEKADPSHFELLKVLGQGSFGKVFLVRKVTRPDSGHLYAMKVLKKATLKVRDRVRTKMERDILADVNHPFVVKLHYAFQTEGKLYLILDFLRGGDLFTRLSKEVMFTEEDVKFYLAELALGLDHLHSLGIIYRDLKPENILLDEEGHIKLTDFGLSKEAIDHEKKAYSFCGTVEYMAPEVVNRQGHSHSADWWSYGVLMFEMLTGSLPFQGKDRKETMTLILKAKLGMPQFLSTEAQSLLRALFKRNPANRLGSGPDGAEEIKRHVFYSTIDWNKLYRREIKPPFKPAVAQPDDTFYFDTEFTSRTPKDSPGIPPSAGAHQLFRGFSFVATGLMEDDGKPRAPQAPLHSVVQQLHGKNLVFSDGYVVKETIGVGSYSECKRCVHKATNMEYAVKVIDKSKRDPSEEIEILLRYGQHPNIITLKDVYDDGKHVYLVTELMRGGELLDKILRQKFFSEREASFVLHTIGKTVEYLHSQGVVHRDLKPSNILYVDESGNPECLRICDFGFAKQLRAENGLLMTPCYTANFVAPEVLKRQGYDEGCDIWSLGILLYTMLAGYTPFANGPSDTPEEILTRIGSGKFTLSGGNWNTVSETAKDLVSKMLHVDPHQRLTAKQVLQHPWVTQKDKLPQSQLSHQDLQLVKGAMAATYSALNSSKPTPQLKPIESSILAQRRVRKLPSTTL
Serine/threonine-protein kinase 16 (Homo sapiens), sequence (O75716 whole entry): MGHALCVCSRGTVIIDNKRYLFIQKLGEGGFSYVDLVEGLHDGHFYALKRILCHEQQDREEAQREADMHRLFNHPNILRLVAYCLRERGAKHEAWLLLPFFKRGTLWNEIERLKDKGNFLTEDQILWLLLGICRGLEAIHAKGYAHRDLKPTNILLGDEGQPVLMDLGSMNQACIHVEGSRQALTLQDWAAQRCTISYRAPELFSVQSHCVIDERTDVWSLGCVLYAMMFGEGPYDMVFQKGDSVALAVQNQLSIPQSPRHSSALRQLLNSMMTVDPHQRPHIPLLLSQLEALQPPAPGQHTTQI
Serine/threonine-protein kinase 10 (Homo sapiens), sequence (O94804 whole entry, looked up): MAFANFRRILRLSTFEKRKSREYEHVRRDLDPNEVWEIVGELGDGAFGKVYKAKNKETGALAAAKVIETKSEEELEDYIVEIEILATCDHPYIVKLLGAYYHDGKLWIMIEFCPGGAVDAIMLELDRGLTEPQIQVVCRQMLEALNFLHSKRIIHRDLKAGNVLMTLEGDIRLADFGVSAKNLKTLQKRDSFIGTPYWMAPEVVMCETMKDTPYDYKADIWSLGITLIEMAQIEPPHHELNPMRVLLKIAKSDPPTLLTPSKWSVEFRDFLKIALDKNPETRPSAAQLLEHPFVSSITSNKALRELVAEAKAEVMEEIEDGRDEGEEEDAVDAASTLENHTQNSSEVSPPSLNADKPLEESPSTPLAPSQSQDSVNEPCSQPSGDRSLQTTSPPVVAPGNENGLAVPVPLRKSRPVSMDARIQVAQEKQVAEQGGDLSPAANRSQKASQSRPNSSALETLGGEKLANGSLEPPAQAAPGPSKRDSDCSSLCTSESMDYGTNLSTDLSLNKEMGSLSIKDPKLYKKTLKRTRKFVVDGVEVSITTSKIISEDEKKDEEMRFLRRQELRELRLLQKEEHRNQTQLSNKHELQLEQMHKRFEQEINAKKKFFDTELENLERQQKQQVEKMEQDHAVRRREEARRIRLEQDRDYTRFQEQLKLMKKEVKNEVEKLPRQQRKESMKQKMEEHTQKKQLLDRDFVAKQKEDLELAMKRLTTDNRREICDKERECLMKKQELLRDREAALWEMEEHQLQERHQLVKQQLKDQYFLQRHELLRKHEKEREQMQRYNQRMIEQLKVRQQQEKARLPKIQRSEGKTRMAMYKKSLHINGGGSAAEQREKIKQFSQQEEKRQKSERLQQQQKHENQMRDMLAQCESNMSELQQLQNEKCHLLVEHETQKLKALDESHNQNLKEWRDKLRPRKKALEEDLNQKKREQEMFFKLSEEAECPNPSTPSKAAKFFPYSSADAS

SMILES	Activity [1] [%]	Activity [2] [%]	Activity [3] [%]	Activity [4] [%]	Activity [5] [%]	Activity [6] [%]	Activity [7] [%]	Activity [8] [%]	Activity [9] [%]	Activity [10] [%]	IC50 [11] [µM]
COc1cc2ncnc(N[C@H](C)c3cccc4ccccc34)c2cc1OC	97	100	100	76	44	100	100	100	100	93	–
CNCc1ccccc1-c1csc([C@@H](C)Nc2nc(C)nc3cc(OC)c(OC)cc23)c1 [BAY-293]	–	–	–	–	–	–	–	–	–	–	3.48
COc1cc2nc(C)nc(N[C@H](C)c3cccc(-c4cn[nH]c4)c3)c2cc1OC	100	94	98	94	56	90	84	65	99	74	13.6
